# Source: PubChem BioAssay (several laboratories)
# Shown are actives, neighbours in structure and some others; about 1.1% of the full set was active somewhere.
# Calb biofilm kill – clotrimazole potentiators killing C. albicans biofilm, primary screen, 4-compound mixtures | C. albicans biofilm persisters + clotrimazole, fluorescence viability; primary screen in compound mixtures of four per well | inhibition, % at 7.6 µM | 120,000 tested, 0.02% active;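 active = inhibition above 30.3% in the primary screen of four-compound pools, then above 30% when the compound was retested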;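 also: compounds exposed to preformed 24 h biofilms for 48 h; 0% = untreated biofilm control and 100% = clotrimazole plus chlorhexidine kill blank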
#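 Test system: C. albicans biofilms. Buffer or medium: RPMI/MOPS medium, pH 7.0. Timing: 48 h compound exposure at 37 °C. Technique: Alamar Blue fluorescence. Evaluation: percent inhibition of biofilm viability.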
# FXIa inh 1536 – human FXIa protease inhibitors, primary screen, biochemical, 1536-well; Coagulation factor XI (Homo sapiens), P03951; inhibition, % at 5 µM; purified FXIa, Boc-Glu-Ala-Arg-AMC fluorogenic substrate; 220,000 tested, 0.14% active;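 active = inhibition of at least 40%; inactive = inhibition below 40%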;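 also: fluorescence of freed AMC excited at 355 nm; 0% = enzyme without compound and 100% = no enzyme blank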
# thrombin 1536 – human alpha-thrombin inhibitors, primary screen, counter-screen for coagulation protease inhibitor project, biochemical, 1536-well, fluorogenic AMC substrate; Prothrombin (Homo sapiens), P00734; Boc-VPR-AMC fluorogenic substrate cleavage; inhibition, % at 5 µM; 220,000 tested, 0.26% active; AID 1046, 2008;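 active = inhibition at or above 40%; inactive = inhibition below 40%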;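 also: 0% = enzyme with no compound and 100% = wells without enzyme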
#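 System: human alpha-thrombin protein; Compound dosing: one concentration per compound, 5 µM, with 0.2% DMSO; Timing: reaction at room temperature; Technique: AMC fluorescence, 355/460 nm; Controls: enzyme without compound as high, wells lacking enzyme as low.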
# Lipid droplet – inhibitors of hepatocyte lipid droplet formation, primary screen, imaging, high-throughput imaging, BODIPY stain. AID 1656, 2009. AML12 mouse hepatocytes, oleate lipid droplets. 240,000 tested, 0.4% active. inhibition, % at 6.5 µM;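 active = lipid droplet intensity inhibited by at least 50%, with more than 500 cells counted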
#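 Assay system: AML12 hepatocytes (mouse); Probe or stimulus: oleic acid at 100 µM to induce lipid droplet formation; Dosing: compound at 6.5 µM only; Schedule: compound with oleate, overnight; Detection: fluorescence imaging, 20x objective, two fields per well; Measure: % inhibition of lipid droplet signal.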
# FXIIa inh 1536 – human FXIIa protease inhibitors, primary screen, biochemical, 1536-well | Coagulation factor XII (Homo sapiens), P00748 | purified FXIIa, Boc-QGR-AMC fluorogenic substrate, 2 h | inhibition, % at 5 µM | 220,000 tested, 0.3% active | AID 800, 2007; in the data active = inhibition above about 40%;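 also: 0% = enzyme with no compound and 100% = blank without enzyme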
# Target sequence (P00748 20-372 limits assumed): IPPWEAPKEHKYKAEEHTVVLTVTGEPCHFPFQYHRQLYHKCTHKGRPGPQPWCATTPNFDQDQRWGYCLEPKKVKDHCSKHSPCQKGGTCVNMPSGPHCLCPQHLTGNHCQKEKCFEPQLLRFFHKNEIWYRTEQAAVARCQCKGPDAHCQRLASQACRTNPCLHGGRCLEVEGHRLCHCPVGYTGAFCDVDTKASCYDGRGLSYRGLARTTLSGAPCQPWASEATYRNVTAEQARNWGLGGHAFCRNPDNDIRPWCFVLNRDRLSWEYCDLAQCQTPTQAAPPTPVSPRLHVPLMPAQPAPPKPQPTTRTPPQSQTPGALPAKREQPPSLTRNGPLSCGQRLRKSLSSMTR
# Target sequence (P00748 373-615 limits assumed): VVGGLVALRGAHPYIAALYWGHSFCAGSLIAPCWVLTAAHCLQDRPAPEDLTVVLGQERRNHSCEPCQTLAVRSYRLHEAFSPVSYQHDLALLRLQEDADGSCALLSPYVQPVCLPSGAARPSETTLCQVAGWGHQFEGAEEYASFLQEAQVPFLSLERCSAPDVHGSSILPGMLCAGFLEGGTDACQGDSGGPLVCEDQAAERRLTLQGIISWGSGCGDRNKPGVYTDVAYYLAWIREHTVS
# KLK5 inh – human KLK5 protease inhibitors, primary screen, biochemical, 1536-well | 210,000 tested, 0.59% active | recombinant hK5, fluorogenic AMC substrate cleavage | Kallikrein-5 (Homo sapiens), Q9Y337 | inhibition, % at 5 µM;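 active = inhibition of 40% or more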;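 also: 0% = enzyme controls without compound and 100% = no-enzyme blanks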
# Active calls of the source: *; x = no result given.
SMILES,Calb biofilm kill,FXIa inh 1536,thrombin 1536,Lipid droplet,FXIIa inh 1536,KLK5 inh
Cc1cc(C(F)(F)F)c(C#N)c(SCC(=O)NC(C)(C)C)n1,x,16,8,1,36,42*
O=C(Nc1nc(-c2ccccn2)cs1)C1CC1,x,-7,-1,23,1,-5
CNC(=S)N/N=C/C1=CCC2CC1C2(C)C (stereo not drawn),12,4,2,13,13,-5
CC1CCN(CC(CS(=O)(=O)c2ccc([N+](=O)[O-])cc2)N2CCC(C)CC2)CC1 (stereo not drawn),15,5,3,2,12,6
Cc1ccc(OCc2n[nH]c(=S)n2N)cc1C,22,-2,101*,-1,9,1
CCN1CCN(c2c(C=O)c(Cl)nc3ccc(OC)cc23)CC1,x,x,x,0,x,x
O=C(Nc1nc(-c2cccs2)cs1)c1ccco1,1,6,62*,1,8,0
Cc1ccc2c(c1)[nH]c1c(=O)n(CCC3=CCCCC3)cnc12,x,-3,64*,x,5,19
COC(=O)c1ccccc1NC(=O)N1CCN(S(=O)(=O)c2ccc(Cl)cc2)CC1,x,-8,20,-6,7,102*
COc1ccc(Cc2nnc(NS(=O)(=O)c3ccc([N+](=O)[O-])cc3)s2)cc1,x,x,x,-6,x,x
COC(=O)C(C)NC(=O)C1CCCN1C(=O)CNC(=O)OCc1ccccc1 (stereo not drawn),x,x,x,-15,x,x
OC1(c2ccc(F)cc2)CCN(Cc2nnnn2Cc2cccs2)CC1,x,2,61*,1,11,36
CCOc1cc(/C=N/n2cnnc2)cc(Br)c1O,x,24,2,x,43*,6
Cc1cccnc1NC(=O)CN1C(=O)COc2ccc(Cl)cc21,x,x,x,3,x,x
O=[N+]([O-])c1ccc2c(OCc3nnc(-c4ccccc4Br)o3)ncnc2c1,8,12,3,-11,5,2
COc1ccc(CNC(=O)NC(C)(C)c2cccc(C(C)(C)NC(=O)NCc3ccc(OC)cc3)c2)cc1,4,9,15,-9,30,44*
CC(C)(C)c1ccc(Cn2nnc3c(=O)[nH]c(C4CCN(C(=O)Cc5cccs5)CC4)nc32)cc1,x,16,9,x,15,118*
COC(=O)c1ccc(C(=O)NC2CCCc3c2cnn3-c2ccc(C)c(C)c2)cc1 (stereo not drawn),x,x,x,-136,x,x
CS(=O)(=O)N(CC(=O)NCc1ccco1)Cc1ccc(Cl)cc1,x,0,8,-6,9,78*
Cn1c(C(=O)N2CCN(c3ncccn3)CC2)cc2c(=O)n(C)c3ccccc3c21,x,4,0,x,32,46*
O=C(O)CC1(CC(=O)NCc2ccncc2)CCCCC1,12,28,15,-4,41*,37
O=C(Nc1ccc(O)c(C(=O)O)c1)Oc1ccccc1,0,2,0,-5,8,0
O=C(CCc1nc2ccccc2c(=O)[nH]1)N1CCN(S(=O)(=O)c2cccc(F)c2)CC1,x,x,x,-28,x,x
CSc1ccc(CN2CCC(n3nccc3NC(=O)CCCc3ccccc3)CC2)cc1,x,x,x,4,x,x
COc1ccc(CN2CCN(Cc3ccc(CO)o3)CC2CCO)cc1C (stereo not drawn),x,x,x,-5,x,x
SMILES,Calb biofilm kill,FXIa inh 1536,thrombin 1536,Lipid droplet,FXIIa inh 1536,KLK5 inh
C=C(C)CN(CC)C(=O)CSc1nc(O)cc(=O)n1C1CCCC1,18,-2,-5,6,7,-3
C=CCOC(=O)C1=C(C)Nc2[nH]c(=O)[nH]c(=O)c2C1c1ccccc1 (stereo not drawn),4,67*,10,-4,25,19
Cc1occc1C(=O)Nc1cccc(C(=O)O)c1,x,-1,-1,3,8,-28
CCc1cccc(C)c1NC(=O)CC1Oc2ccc(C)cc2NC1=O (stereo not drawn),x,x,x,-11,x,x
CCCOc1ccc(-c2c(C(=O)N/N=C(\C)c3ccncc3)nnn2-c2nonc2N)cc1,x,x,x,-12,x,x
COc1cccc(C(=O)Nc2nc(SCc3ccc(Cl)cc3)n[nH]2)c1,15,8,51*,7,34,29
COCC(=O)n1nc(-c2ccccc2)nc1NCc1ccc(N(C)C)cc1,12,-7,12,4,-7,-25
CC1=C(C(=O)Nc2ccc(C)cc2)C(c2ccc(C)o2)C2=C(CC(C)(C)CC2=O)N1 (stereo not drawn),x,23,-5,-7,45*,-10
